What was measured:
Food effect on plasma PK = assay type: in vivo, human
In short: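 The same healthy subjects from the 75-mg fasted single-dose cohort, after a washout of at least five half-lives, fasted 8 h, ate a high-fat breakfast within 20 min and received a single oral 75 mg dose or placebo 30 min after breakfast began. Plasma was sampled predose, through 72 h and on day 7. Concentrations were measured by LC-MS/MS (LLOQ 0.0500 ng/mL). Relative bioavailability versus fasted dosing was based on AUC and Cmax.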

[1] = test system: RIP1 pathway activation (CCL4 release in human whole blood); test: Ex vivo TBZ stimulation assay of whole blood for CCL4 secretion; assay type: cell-based
In short: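 Whole blood from healthy volunteers in the single- and multiple-ascending-dose stages, collected across the dosing periods, stimulated ex vivo to activate the RIP1-mediated necroptosis pathway; secreted CCL4 measured. Inhibition derived by normalising CCL4 levels to each subject's baseline, then adjusting to the maximum inhibition and SD per cohort. Placebo subjects were sampled in parallel.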

O=C(c1nc2n(n1)[C@H](c1ccccc1)C[C@@H]2F)C1CC1 [GDC‐8264]
effect of a high-fat meal on the PKs (Food effect on plasma PK; 75 mg single dose): no significant effect
delay of median T max after a high-fat meal (Food effect on plasma PK; 75 mg, compared to the fasted state): 1 h
timepoint through which >90% inhibition of CCL4 was sustained ([1]; SAD 5- and 25-mg cohorts): ≥ 48 h
timepoint through which >90% inhibition of CCL4 was sustained ([1]; SAD 75-, 150-, and 225-mg cohorts): ≥ 72 h
levels of CCL4 ([1]; SAD 150-mg cohort, 144-h timepoint): comparable to the placebo cohort
group mean inhibition of CCL4 production ([1]; SAD 225-mg cohort, 144 h, mean ± SD, placebo 17% ± 3%): 49% ± 9%
inhibition of CCL4 ([1]; all SAD cohorts (5-225 mg), 1.5 h postdose): greater than 90%

Reference: paper PMC10582670 (Clinical and Translational Science, 2023)
